Calls of active or inactive are those of the source. The rule behind the calls is not given here.
Assays:
[1] = Cytotoxicity against human PC3 cells by SRB method; assay type: functional
Summary of the method: (§1)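 NCI-60 in vitro drug screening panel. Values are the molar concentrations giving 50% growth inhibition (GI50) and total growth inhibition (TGI).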

KM12 = assay: Cytotoxicity against human KM12 cells by SRB method; assay type: functional; summary of the method: as §1
[2] = Cytotoxicity against human UACC62 cells by SRB method; assay type: functional
Summary of the method: (§2)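 NCI-60 in vitro screen panel of human tumor lines; GI50 (molar concentration giving 50% growth inhibition) and TGI (total growth inhibition) taken from dose–response data.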

NCI-H226 = assay: Cytotoxicity against human NCI-H226 cells by SRB method; assay type: functional; summary of the method: as §1
RPMI-8226 = assay: Cytotoxicity against human RPMI8226 cells by SRB method; assay type: functional; summary of the method: as §1
SF-539 = assay: Cytotoxicity against human SF539 cells by SRB method; assay type: functional; summary of the method: as §1
HCC 2998 = assay: Cytotoxicity against human HCC2998 cells by SRB method; assay type: functional; summary of the method: as §1
IGROV-1 = assay: Cytotoxicity against human IGROV1 cells by SRB method; assay type: functional; summary of the method: as §1
SN12C = assay: Cytotoxicity against human SN12C cells by SRB method; assay type: functional; summary of the method: as §2
Mus musculus = assay: Toxicity in athymic nude mouse xenografted with human UACC62 cells assessed as rapid and persistent weight loss at 10 mg/kg, ip; assay type: organism-based, UACC-62; set-up: dose 10 mg/kg, route intraperitoneal; settings: in vivo
NCI-H522 = assay: Cytotoxicity against human NCI-H522 cells by SRB method; assay type: functional; summary of the method: as §1
NCI-H23 = assay: Cytotoxicity against human NCI-H23 cells by SRB method; assay type: functional; summary of the method: as §1
[3] = Cytotoxicity against human SKOV3 cells by SRB method; assay type: functional; settings: SK-OV-3
Summary of the method: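 SRB assay in SK-OV-3 cells; percent cell growth per Boyd et al.; GI50, TGI and LC50 fitted from dose–response curves of percent growth; mean ± SE, n = 3 or 4 independent experiments.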

MDA-MB-231 = assay: Cytotoxicity against human MDA-MB-231 cells by SRB method; assay type: functional; summary of the method: as §1
SNB-19 = assay: Cytotoxicity against human SNB19 cells by SRB method; assay type: functional; summary of the method: as §2
K562 = assay: Cytotoxicity against human K562 cells by SRB method; assay type: functional; summary of the method: as §1
SW-620 = assay: Cytotoxicity against human SW620 cells by SRB method; assay type: functional; summary of the method: as §2
RXF 393 = assay: Cytotoxicity against human RXF393 cells by SRB method; assay type: functional; summary of the method: as §1
HL-60(TB) = assay: Cytotoxicity against human HL-60(TB) cells by SRB method; assay type: functional
Summary of the method: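 Tested in the NCI-60 in vitro screening panel. GI50 is the molar concentration giving 50% growth inhibition, and TGI is the molar concentration giving total growth inhibition.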

MOLT-4 = assay: Cytotoxicity against human MOLT4 cells by SRB method; assay type: functional; summary of the method: as §1
786-0 = assay: Cytotoxicity against human 786-0 cells by SRB method; assay type: functional; summary of the method: as §1
[4] = Cytotoxicity against human UACC62 cells assessed as inhibition of colony formation at 5 nM incubated for 4 hrs followed by compound washout measured after 14 days relative to vehicle-treated control; assay type: functional; settings: UACC-62
Summary of the method: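 Clonogenic test: 600 UACC-62 cells (RPMI1640, 10% FBS, gentamicin) adhered, exposed 4 h to vehicle (DMSO) or compound, washed with DPBS, fresh medium, grown 14 days; fixed, 0.5% crystal violet in 10% methanol, colonies counted; duplicate/triplicate, n = 2–4 experiments; one-way ANOVA with Dunnett's vs vehicle.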

ACHN = assay: Cytotoxicity against human ACHN cells by SRB method; assay type: functional; summary of the method: as §1
COLO 205 = assay: Cytotoxicity against human COLO205 cells by SRB method; assay type: functional; summary of the method: as §1
Malme-3M = assay: Cytotoxicity against human MALME-3M cells by SRB method; assay type: functional; summary of the method: as §1
[5] = Cytotoxicity against human UACC257 cells by SRB method; assay type: functional; summary of the method: as §2
[6] = Cytotoxicity against human NCI-ADR-RES cells by SRB method; assay type: functional; summary of the method: as §1
[7] = Cytotoxicity against human OVCAR4 cells by SRB method; assay type: functional; summary of the method: as §1
HeLa [8] = assay: Inhibition of Histone-lysine N-methyltransferase Su(var)3-9 in human HeLa cells assessed as high H3K9me3 expression at 200 nM after 1 to 24 hrs by immunoblotting analysis; assay type: cell-based
Summary of the method: (§3)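 HeLa cells treated with vehicle or 200 nM for 1–24 h; log-phase cells lysed with protease inhibitors, equal protein by SDS-PAGE, PVDF transfer, probed for H3K9me3 and actin, ECL detection.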

HT-29 = assay: Cytotoxicity against human HT-29 cells by SRB method; assay type: functional; summary of the method: as §1
HeLa [9] = assay: Increase in H3K9 methylation in human HeLa cells assessed as high H3K9me3 expression at 200 nM after 1 to 24 hrs by immunoblotting analysis; assay type: functional, cell-based; summary of the method: as §3
M14 = assay: Cytotoxicity against human M14 cells by SRB method; assay type: functional; summary of the method: as §1
[10] = read-out: LC50 (the source's name)

Question: What does the source list for `CC(C)[C@@]12SS[C@]3(C(=O)N1C)[C@@H](O)[C@]1(C45c6ccccc6N[C@H]4N4C(=O)[C@@]6(CO)SS[C@@]4(C(=O)N6C)[C@H]5O)c4ccccc4N[C@@H]1N3C2=O` (stereo partly drawn)?
Answer: GI50 ([1]; PC-3): 0.0155 µM; TGI ([1]; PC-3): 0.0603 µM; CC50 ([1]; PC-3, read-out: LC50 (the source's name)): 0.209 µM; GI50 (KM12): 0.0195 µM; TGI (KM12): 0.0871 µM; CC50 (KM12; [10]): 0.295 µM; GI50 ([2]; UACC-62): 0.0182 µM; TGI ([2]; UACC-62): 0.0724 µM; CC50 ([2]; UACC-62, read-out: LC50 (the source's name)): 0.295 µM; GI50 (NCI-H226): 0.01 µM; TGI (NCI-H226): 0.024 µM; CC50 (NCI-H226; [10]): 0.0724 µM; GI50 (RPMI-8226): 0.0123 µM; TGI (RPMI-8226): 0.0347 µM; CC50 (RPMI-8226; [10]): > 50 µM; GI50 (SF-539): 0.0151 µM; TGI (SF-539): 0.0589 µM; CC50 (SF-539; [10]): 0.2 µM; GI50 (HCC 2998): 0.0537 µM; TGI (HCC 2998): 0.115 µM; CC50 (HCC 2998; [10]): 0.245 µM; GI50 (IGROV-1): 0.0245 µM; TGI (IGROV-1): 0.1 µM; CC50 (IGROV-1; [10]): 0.339 µM; GI50 (SN12C): 0.0229 µM; TGI (SN12C): 0.525 µM; CC50 (SN12C; [10]): 1.78 µM; Activity (Mus musculus): 5%; GI50 (NCI-H522): 0.0085 µM; TGI (NCI-H522): 0.0178 µM; CC50 (NCI-H522; [10]): 0.038 µM; GI50 (NCI-H23): 0.0162 µM; TGI (NCI-H23): 0.0562 µM; CC50 (NCI-H23; [10]): 0.234 µM; GI50 [3]: 0.0115 µM; LC50 [3]: 0.191 µM; TGI [3]: 0.0339 µM; GI50 (MDA-MB-231): 0.0186 µM; TGI (MDA-MB-231): 0.0708 µM; CC50 (MDA-MB-231; [10]): 0.324 µM; GI50 (SNB-19): 0.112 µM; TGI (SNB-19): 0.513 µM; CC50 (SNB-19; [10]): 1.66 µM; GI50 (K562): 0.0148 µM; TGI (K562): 0.115 µM; CC50 (K562; [10]): > 50 µM; GI50 (SW-620): 0.0083 µM; TGI (SW-620): 0.0316 µM; CC50 (SW-620; [10]): 0.129 µM; GI50 (RXF 393): 0.0078 µM; TGI (RXF 393): 0.0148 µM; CC50 (RXF 393; [10]): 0.0282 µM; GI50 (HL-60(TB)): 0.0263 µM; TGI (HL-60(TB)): 0.195 µM; CC50 (HL-60(TB); [10]): > 50 µM; GI50 (MOLT-4): 0.0132 µM; TGI (MOLT-4): 0.0676 µM; CC50 (MOLT-4; [10]): > 50 µM; GI50 (786-0): 0.0117 µM; TGI (786-0): 0.0263 µM; CC50 (786-0; [10]): 0.0708 µM; inhibition at 0.005 µM [4]: 38%; GI50 (ACHN): 0.0155 µM; TGI (ACHN): 0.0603 µM; CC50 (ACHN; [10]): 0.234 µM; GI50 (COLO 205): 0.0148 µM; TGI (COLO 205): 0.049 µM; CC50 (COLO 205; [10]): 0.155 µM; GI50 (Malme-3M): 0.0078 µM; TGI (Malme-3M): 0.0186 µM; CC50 (Malme-3M; [10]): 0.0457 µM; GI50 ([5]; UACC-257): 0.0087 µM; TGI ([5]; UACC-257): 0.0195 µM; CC50 ([5]; UACC-257, read-out: LC50 (the source's name)): 0.0437 µM; GI50 [6]: 0.0339 µM; TGI [6]: 0.12 µM; CC50 [6, 10]: 0.355 µM; GI50 ([7]; OVCAR-4): 0.0059 µM; TGI ([7]; OVCAR-4): 0.0129 µM; CC50 ([7]; OVCAR-4, read-out: LC50 (the source's name)): 0.0275 µM; inhibition (HeLa [8]): inactive; GI50 (HT-29): 0.0056 µM; TGI (HT-29): 0.0135 µM; CC50 (HT-29; [10]): 0.0324 µM; Activity (HeLa [9]): Active; GI50 (M14): 0.0135 µM; TGI (M14): 0.0537 µM; CC50 (M14; [10]): 0.182 µM

Source: ChEMBL document CHEMBL3351594, “Cytotoxic dimeric epipolythiodiketopiperazines from the ascomycetous fungus Preussia typharum” (J Nat Prod, 2014)
